Where “and” joins values, the source holds several entries; their conditions need not be identical. Equal values may be shown once.
Columns and labels:
[1] = Lethal dose was evaluated in mice; format: toxicity, organism-based; conditions: mouse, in vivo
[2] = Protective index is the ratio of TD50 to ED50; format: ADME
How it was run: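 Protective index was calculated as rotorod TD50 divided by anti-MES ED50. Both were graphical median doses from ip dosing in 30% PEG 400 in male Carworth Farms mice.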

[3] = species: Mus musculus; assay: Hypnotic dose was evaluated in mice; format: functional
[4] = test system: Mus musculus; assay: Compound was evaluated for toxicity by rotarod assay method after 30 minutes; C indicates no activity at 300 mg/kg.; format: organism-based; set-up: dose 300 mg/kg; conditions: in vivo, 0.5 h
How it was run: (§1)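 Male Carworth Farms number-one mice received test compound intraperitoneally in 30% polyethylene glycol 400 at 30, 100 and 300 mg/kg, with 600 mg/kg in some cases. Neurological deficit was read at 30 min or 4 h after dosing on a 1-in.-diameter knurled plastic rod turning at 6 rpm. Toxicity was scored as failure to stay on the rod for 1 min.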

[5] = test system: Mus musculus; assay: Compound was evaluated for anticonvulsant activity against maximal electric shock (MES) induced convulsions after 4 hr at a dose of 300 mg/kg; format: functional
[6] = species: Mus musculus; assay: Compound was evaluated for anticonvulsant activity against maximal electroshock seizures; format: functional
How it was run: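 Male Carworth Farms number-one mice received the compound ip in 30% polyethylene glycol 400 before maximal electroshock testing, at several dose levels. The median effective dose (ED50) was obtained by the graphical method.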

[7] = test system: Mus musculus; assay: Compound was evaluated for toxicity by rotarod assay method after 4 hr; C indicates no activity at 300 mg/kg.; format: organism-based; set-up: dose 300 mg/kg; conditions: in vivo; how it was run: as §1
[8] = test system: Mus musculus; assay: Compound was evaluated for anticonvulsant activity against subcutaneous pentylenetetrazole-induced convulsions after 4 hr; C indicates no activity at 300 mg/kg.; format: functional, organism-based; set-up: dose 300 mg/kg
How it was run: (§2)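 Male Carworth Farms number-one mice were dosed ip in 30% PEG 400, at 30, 100 or 300 mg/kg (sometimes 600 mg/kg). Pentylenetetrazole, 85 mg/kg as a 0.5% solution, was injected subcutaneously in the posterior midline. Protection meant no episode of clonic spasms lasting at least 5 s during a 30-min observation period.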

[9] = test system: Mus musculus; assay: Compound was evaluated for anticonvulsant activity against maximal electric shock (MES) induced convulsions after 30 minutes; C indicates no activity at 300 mg/kg.; format: functional, organism-based; set-up: dose 300 mg/kg
[10] = test system: Mus musculus; assay: Compound was evaluated for anticonvulsant activity against subcutaneous pentylenetetrazole-induced convulsions after 30 minutes; C indicates no activity at 300 mg/kg.; format: functional, organism-based; set-up: dose 300 mg/kg; how it was run: as §2
[11] = test system: Mus musculus; assay: Compound was evaluated for anticonvulsant activity against maximal electric shock (MES) induced convulsions after 30 minutes at a dose of 300 mg/kg; format: functional
[12] = test system: Mus musculus; assay: Compound was evaluated for anticonvulsant activity against subcutaneous pentylenetetrazole-induced convulsions after 30 minutes; E indicates no activity at 30 mg/kg.; format: functional, organism-based; set-up: dose 30 mg/kg; how it was run: as §2
[13] = test system: Mus musculus; assay: Compound was evaluated for toxicity by rotarod assay method after 30 minutes at a dose of 600 mg/kg; format: organism-based; set-up: dose 600 mg/kg; conditions: in vivo, 0.5 h; how it was run: as §1
[14] = test system: Mus musculus; assay: Compound was evaluated for anticonvulsant activity against maximal electric shock (MES) induced convulsions after 4 hr; E indicates no activity at 30 mg/kg.; format: functional, organism-based; set-up: dose 30 mg/kg
[15] = test system: Mus musculus; assay: Compound was evaluated for anticonvulsant activity against subcutaneous pentylenetetrazole-induced convulsions after 4 hr; E indicates no activity at 30 mg/kg.; format: functional, organism-based; set-up: dose 30 mg/kg; how it was run: as §2
[16] = test system: Mus musculus; assay: Compound was evaluated for toxicity by rotarod assay method after 4 hr; E indicates no activity at 30 mg/kg.; format: organism-based; set-up: dose 30 mg/kg; conditions: in vivo; how it was run: as §1
[17] = test system: Mus musculus; assay: Compound was evaluated for anticonvulsant activity against subcutaneous pentylenetetrazole-induced convulsions after 4 hr; C is inactive at 300 mg/kg.; format: functional, organism-based; set-up: dose 300 mg/kg; how it was run: as §2
[18] = test system: Mus musculus; assay: Compound was evaluated for anticonvulsant activity against maximal electric shock (MES) induced convulsions after 4 hr; C is inactive at 300 mg/kg.; format: functional, organism-based; set-up: dose 300 mg/kg
[19] = test system: Mus musculus; assay: Compound was evaluated for toxicity by rotarod assay method after 4 hr; C is inactive at 300 mg/kg.; format: organism-based; set-up: dose 300 mg/kg; conditions: in vivo; how it was run: as §1
[20] = test system: Mus musculus; assay: Compound was evaluated for anticonvulsant activity against subcutaneous pentylenetetrazole-induced convulsions after 30 minutes;C is inactive at 300 mg/kg.; format: functional, organism-based; set-up: dose 300 mg/kg; how it was run: as §2
[21] = test system: Mus musculus; assay: Compound was evaluated for anticonvulsant activity against maximal electric shock (MES) induced convulsions after 30 minutes;C is inactive at 300 mg/kg.; format: functional, organism-based; set-up: dose 300 mg/kg
[22] = test system: Mus musculus; assay: Compound was evaluated for toxicity by rotarod assay method after 30 minutes;C is inactive at 300 mg/kg.; format: organism-based; set-up: dose 300 mg/kg; conditions: in vivo, 0.5 h; how it was run: as §1

CC(NC(=O)c1ccc(N)cc1)c1ccccc1 (configuration not stated)
LD50 [1]: 718 mg/kg | Protective index [2]: 9.5 and 4.1 | HD50 [3]: 461.76 mg/kg

CN(C)c1ccc(C(=O)NCc2ccccc2)cc1
Toxicity [4]: No activity at 300 mg/kg | Activity [5]: 2 | ED50 [6]: 233 mg/kg | Toxicity [7]: No activity at 300 mg/kg | Activity [8]: No activity at 300 mg/kg | Activity [9]: No activity at 300 mg/kg | Activity [10]: No activity at 300 mg/kg

CC(NCc1ccccc1N)c1ccccc1 (configuration not stated)
Activity [11]: 2 | Activity [12]: No activity at 30 mg/kg | Toxicity [13]: 1 | Activity [14]: No activity at 30 mg/kg | Activity [15]: No activity at 30 mg/kg | Toxicity [16]: No activity at 30 mg/kg

CC(NC(=O)c1ccccc1)c1ccccc1 (configuration not stated)
Activity [17]: No activity at 300 mg/kg | Activity [18]: No activity at 300 mg/kg | Toxicity [19]: No activity at 300 mg/kg | Activity [20]: No activity at 300 mg/kg | Activity [21]: No activity at 300 mg/kg | Toxicity [22]: No activity at 300 mg/kg
